Results: ChEMBL document CHEMBL3600357 (J Med Chem, 2015)

Experiments:
SJSA-1 = experiment: Inhibition of cell proliferation of human SJSA1 cells
[1] = Cmax in Sprague-Dawley rat at 3 mg/kg, po; type: ADME, organism-based; design: dose 3 mg/kg, route oral; details: in vivo
How it was run: (§1)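 Sprague-Dawley rats. IV dose given as a solution in NMP:PEG200 (10:90); 3 mg/kg PO given as a suspension in CMC:water:Tween (0.5:99:0.5). AUC and Cmax dose-normalized to 1 mg/kg. Mean ± SD from four rats.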

Rattus norvegicus [2] = experiment: Oral bioavailability in Sprague-Dawley rat at 3 mg/kg; type: ADME, organism-based; details: in vivo; how it was run: as §1
[3] = Permeability in human Caco2 cells assessed as drug recovery during apical to basolateral transport; type: ADME, cell-based; details: Caco-2, read-out: Drug recovery
[4] = Half life in rat liver microsomes; type: ADME
[5] = Permeability from basolateral to apical side in human Caco2 cells; type: ADME, cell-based; details: Caco-2
[6] = Volume of distribution at steady state in Sprague-Dawley rat at 1 mg/kg, iv; type: ADME, organism-based; details: Sprague-Dawley, in vivo, read-out: Vdss
[7] = molecular target: Voltage-gated inwardly rectifying potassium channel KCNH2 (Homo sapiens, UniProt Q12809); experiment: Inhibition of human ERG by radioligand binding assay
Sequence of Voltage-gated inwardly rectifying potassium channel KCNH2 (Q12809 whole entry): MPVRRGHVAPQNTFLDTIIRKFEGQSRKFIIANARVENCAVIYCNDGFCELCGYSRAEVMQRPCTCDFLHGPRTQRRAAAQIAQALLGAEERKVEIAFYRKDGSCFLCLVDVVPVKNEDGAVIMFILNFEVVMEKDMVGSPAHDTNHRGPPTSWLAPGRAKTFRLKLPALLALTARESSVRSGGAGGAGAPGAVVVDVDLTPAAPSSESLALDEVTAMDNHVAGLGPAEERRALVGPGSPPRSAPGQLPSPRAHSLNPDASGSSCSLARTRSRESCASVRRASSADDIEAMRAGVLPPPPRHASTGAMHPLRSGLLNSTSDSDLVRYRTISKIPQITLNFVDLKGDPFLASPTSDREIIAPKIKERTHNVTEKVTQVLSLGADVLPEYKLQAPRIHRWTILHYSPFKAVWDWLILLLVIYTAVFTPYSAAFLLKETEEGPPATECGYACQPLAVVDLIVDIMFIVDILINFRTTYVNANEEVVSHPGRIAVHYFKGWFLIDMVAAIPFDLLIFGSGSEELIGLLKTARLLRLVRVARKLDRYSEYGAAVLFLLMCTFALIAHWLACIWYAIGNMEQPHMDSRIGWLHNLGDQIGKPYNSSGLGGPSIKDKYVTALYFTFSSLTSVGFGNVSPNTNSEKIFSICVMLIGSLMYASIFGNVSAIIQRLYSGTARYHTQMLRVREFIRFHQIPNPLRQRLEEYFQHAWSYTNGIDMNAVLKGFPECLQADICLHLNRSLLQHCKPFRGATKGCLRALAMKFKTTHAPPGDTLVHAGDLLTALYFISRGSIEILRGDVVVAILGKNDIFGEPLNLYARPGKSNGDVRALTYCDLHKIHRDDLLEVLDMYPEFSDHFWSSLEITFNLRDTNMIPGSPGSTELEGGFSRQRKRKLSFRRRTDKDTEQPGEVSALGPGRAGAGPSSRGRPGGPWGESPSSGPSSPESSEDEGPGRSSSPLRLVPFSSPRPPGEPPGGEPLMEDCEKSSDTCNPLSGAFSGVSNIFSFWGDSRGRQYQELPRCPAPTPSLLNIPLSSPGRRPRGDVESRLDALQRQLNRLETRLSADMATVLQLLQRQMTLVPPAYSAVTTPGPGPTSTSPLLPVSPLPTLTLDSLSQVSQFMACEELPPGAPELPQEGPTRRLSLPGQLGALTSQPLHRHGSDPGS

[8] = Intrinsic clearance in rat liver microsomes; type: ADME; details: read-out: CLH
[9] = Protein binding in Sprague-Dawley rat plasma by equilibrium dialysis method; type: ADME, cell-free; details: read-out: PPB
How it was run: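 Rat plasma protein binding by rapid equilibrium dialysis (RED) in 100% plasma.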

[10] = Clearance in Sprague-Dawley rat at 1 mg/kg, iv; type: ADME, organism-based; details: in vivo; how it was run: as §1
[11] = Tmax in Sprague-Dawley rat at 3 mg/kg, po; type: ADME, organism-based; details: in vivo
[12] = Permeability from apical to basolateral side in human Caco2 cells; type: ADME, cell-based; details: Caco-2
Rattus norvegicus [13] = experiment: AUC in Sprague-Dawley rat at 1 mg/kg, iv; type: ADME, organism-based; details: in vivo; how it was run: as §1
Rattus norvegicus [14] = experiment: AUC in Sprague-Dawley rat at 3 mg/kg, po; type: ADME, organism-based; details: in vivo; how it was run: as §1
[15] = Equilibrium solubility in pH 6.8 buffer solution; type: physicochemical
How it was run: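 High-throughput equilibrium solubility assay at pH 6.8.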

Cytochrome P450 3A4 [16] = molecular target: T1, Cytochrome P450 3A4 (Homo sapiens, UniProt P08684); experiment: Time dependent inhibition of CYP3A4 (unknown origin); type: ADME
T1 sequence (P08684 whole entry): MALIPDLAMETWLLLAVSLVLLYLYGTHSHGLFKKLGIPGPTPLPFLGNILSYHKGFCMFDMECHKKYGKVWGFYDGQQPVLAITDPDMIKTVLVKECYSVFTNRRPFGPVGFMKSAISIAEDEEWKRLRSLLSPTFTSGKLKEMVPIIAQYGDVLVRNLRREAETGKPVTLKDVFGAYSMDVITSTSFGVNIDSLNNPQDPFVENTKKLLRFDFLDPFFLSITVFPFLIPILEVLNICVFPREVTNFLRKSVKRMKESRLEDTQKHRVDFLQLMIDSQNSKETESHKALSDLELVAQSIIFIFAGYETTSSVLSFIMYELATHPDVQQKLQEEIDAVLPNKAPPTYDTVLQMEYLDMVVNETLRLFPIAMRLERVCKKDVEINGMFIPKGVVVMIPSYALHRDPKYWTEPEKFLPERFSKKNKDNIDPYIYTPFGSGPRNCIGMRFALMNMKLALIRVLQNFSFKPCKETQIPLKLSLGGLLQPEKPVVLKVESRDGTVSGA

[17] = Terminal half life in Sprague-Dawley rat at 1 mg/kg, iv; type: ADME, organism-based; details: Sprague-Dawley, in vivo, read-out: beta t1/2 (converted); how it was run: as §1
[18] = Intrinsic clearance in human liver microsomes; type: ADME; details: read-out: CLH
Cytochrome P450 3A4 [19] = molecular target: T1, Cytochrome P450 3A4; experiment: Time dependent inhibition of CYP3A4 in human liver microsomes; type: ADME
[20] = Octanol water partition coefficient, logP of the compound; type: physicochemical
[21] = molecular target: Tumour suppressor p53/oncoprotein Mdm2 (Homo sapiens, UniProt Q00987); experiment: Inhibition of MDM2/p53 interaction (unknown origin) using biotinylated MDM2 and Cy5-p53 (18 to 26 amino acids) by TR-FRET assay; type: protein assay
Sequence of Tumour suppressor p53/oncoprotein Mdm2 (P04637 whole entry, the tested form may be a part): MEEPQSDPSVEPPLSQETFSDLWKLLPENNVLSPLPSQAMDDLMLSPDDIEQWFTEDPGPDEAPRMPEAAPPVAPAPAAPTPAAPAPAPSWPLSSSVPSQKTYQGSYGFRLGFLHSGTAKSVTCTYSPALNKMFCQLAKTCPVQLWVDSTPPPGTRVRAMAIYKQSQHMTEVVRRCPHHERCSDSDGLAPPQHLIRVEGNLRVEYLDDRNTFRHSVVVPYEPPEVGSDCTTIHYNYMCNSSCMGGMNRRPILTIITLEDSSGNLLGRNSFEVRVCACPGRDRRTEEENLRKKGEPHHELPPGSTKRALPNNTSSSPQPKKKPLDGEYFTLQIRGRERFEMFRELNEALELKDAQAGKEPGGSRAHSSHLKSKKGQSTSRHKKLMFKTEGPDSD
Sequence of Tumour suppressor p53/oncoprotein Mdm2 (Q00987 whole entry, the tested form may be a part): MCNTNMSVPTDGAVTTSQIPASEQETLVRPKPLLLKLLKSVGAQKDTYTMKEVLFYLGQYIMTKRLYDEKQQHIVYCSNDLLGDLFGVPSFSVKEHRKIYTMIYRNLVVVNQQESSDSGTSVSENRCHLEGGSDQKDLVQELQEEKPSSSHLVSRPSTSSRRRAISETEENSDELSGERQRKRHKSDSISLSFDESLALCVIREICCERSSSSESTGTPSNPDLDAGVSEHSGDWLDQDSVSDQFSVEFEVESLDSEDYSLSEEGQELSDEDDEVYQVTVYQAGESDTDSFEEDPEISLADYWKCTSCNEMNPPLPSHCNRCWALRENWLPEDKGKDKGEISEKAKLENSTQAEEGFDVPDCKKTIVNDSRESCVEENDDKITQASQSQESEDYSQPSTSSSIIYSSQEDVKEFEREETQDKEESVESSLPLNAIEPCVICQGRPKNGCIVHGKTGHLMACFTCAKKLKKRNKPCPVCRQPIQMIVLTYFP

[22] = Intrinsic clearance in monkey liver microsomes; type: ADME, Macaca mulatta; details: rhesus monkey, read-out: CLH
[23] = molecular target: E3 ubiquitin-protein ligase Mdm2 (Canis lupus familiaris, UniProt P56950); experiment: Inhibition of dog MDM2 by TR-FRET assay
Sequence of E3 ubiquitin-protein ligase Mdm2 (Canis lupus familiaris, UniProt P56950) (P56950 whole entry): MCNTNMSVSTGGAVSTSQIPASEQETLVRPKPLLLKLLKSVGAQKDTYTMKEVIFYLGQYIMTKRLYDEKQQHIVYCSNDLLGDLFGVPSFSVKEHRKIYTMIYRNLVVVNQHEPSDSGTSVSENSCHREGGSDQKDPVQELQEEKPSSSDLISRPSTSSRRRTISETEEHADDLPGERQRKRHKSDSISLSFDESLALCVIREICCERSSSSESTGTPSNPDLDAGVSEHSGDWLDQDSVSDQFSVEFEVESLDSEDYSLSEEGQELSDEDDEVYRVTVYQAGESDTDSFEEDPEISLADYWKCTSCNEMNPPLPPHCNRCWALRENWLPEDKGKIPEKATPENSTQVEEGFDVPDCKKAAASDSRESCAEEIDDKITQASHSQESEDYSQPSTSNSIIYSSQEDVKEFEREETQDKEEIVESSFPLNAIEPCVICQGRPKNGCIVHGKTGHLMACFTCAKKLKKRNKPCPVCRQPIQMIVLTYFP

[24] = Inhibition of rat MDM2 by TR-FRET assay
[25] = molecular target: E3 ubiquitin-protein ligase Mdm2 (Mus musculus, UniProt P23804); experiment: Inhibition of mouse MDM2 by TR-FRET assay
Sequence of E3 ubiquitin-protein ligase Mdm2 (Mus musculus, UniProt P23804) (P23804 whole entry): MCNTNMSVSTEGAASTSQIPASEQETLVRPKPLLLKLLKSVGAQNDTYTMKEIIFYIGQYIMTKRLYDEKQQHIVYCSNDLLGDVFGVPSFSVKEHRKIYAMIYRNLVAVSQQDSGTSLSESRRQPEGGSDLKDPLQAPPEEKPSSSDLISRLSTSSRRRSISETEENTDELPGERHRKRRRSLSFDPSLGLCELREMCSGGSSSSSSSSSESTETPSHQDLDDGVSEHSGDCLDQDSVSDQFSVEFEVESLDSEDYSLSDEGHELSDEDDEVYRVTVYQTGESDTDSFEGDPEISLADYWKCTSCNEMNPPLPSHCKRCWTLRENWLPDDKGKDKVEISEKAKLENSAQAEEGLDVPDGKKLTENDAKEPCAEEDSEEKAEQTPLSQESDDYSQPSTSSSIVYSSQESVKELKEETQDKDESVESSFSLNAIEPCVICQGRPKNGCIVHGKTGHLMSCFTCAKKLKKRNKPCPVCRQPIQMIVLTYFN

**Q.** With `CC[C@@H](C)Oc1cc2c(cc1OC)CC(=O)N(c1ccc(N(C)Cc3ccncc3)cc1)C2c1ccc(Cl)cc1` (stereo not given in full) as the compound, how does the GI50 (SJSA-1) read?
**A.** Its GI50 is 3.86 µM.

**Q.** With `CC[C@@H](C)Oc1cc2c(cc1OC)CC(=O)N(c1ccc(N(C)Cc3ccncc3)cc1)[C@H]2c1ccc(Cl)cc1` as the compound, how does the GI50 (SJSA-1) read?
**A.** The GI50 was 1.21 µM.

**Q.** Which GI50 (SJSA-1) does the source give for `CC[C@@H](C)Oc1cc2c(cc1OC)CC(=O)N(c1ccc(N(C)Cc3ccncc3)cc1)[C@@H]2c1ccc(Cl)cc1` here?
**A.** Its GI50 is 29.6 µM.

**Q.** With `CC[C@@H](C)Oc1cc2c(cc1OC)CC(=O)N(c1ccc(N(C)CC3CCNCC3)cc1)C2c1ccc(Cl)cc1` (stereo not given in full) as the compound, how does the GI50 (SJSA-1) read?
**A.** The GI50 was 1.09 µM.

**Q.** Which GI50 (SJSA-1) does the source give for `CC[C@@H](C)Oc1cc2c(cc1OC)CC(=O)N(c1ccc(N(C)C[C@H]3CC[C@H](N)CC3)cc1)C2c1ccc(Cl)cc1` (stereo not given in full) here?
**A.** Its GI50 is 2.85 µM.

**Q.** With `CC[C@@H](C)Oc1cc2c(cc1OC)CC(=O)N(c1ccc(N(C)C[C@H]3CC[C@H](N(C)C)CC3)cc1)C2c1ccc(Cl)cc1` (stereo not given in full) as the compound, how does the GI50 (SJSA-1) read?
**A.** The GI50 was 1.13 µM.

**Q.** What does the source list for `CC[C@@H](C)Oc1cc2c(cc1OC)CC(=O)N(c1ccc(N(C)C[C@H]3CC[C@H](N(C)C)CC3)cc1)[C@H]2c1ccc(Cl)cc1`?
**A.** Cmax [1]: 0.0176 µM; F (Rattus norvegicus [2]): 18%; recovery [3]: < 30%; half-life [4]: 4.1 h; Papp B→A [5]: 1.2 nm/s; Vd [6]: 23.9 L/kg; IC50 [7]: 1.3 µM; GI50 (SJSA-1): 0.94 µM; microsomal CLint [8]: 5.6 µL/min/mg; fraction unbound [9]: < 0.01; clearance [10]: 0.9 L/h/kg; Tmax [11]: 7 h; Papp A→B [12]: 0.8 nm/s; AUC (Rattus norvegicus [13]): 1574 nM·h; AUC (Rattus norvegicus [14]): 297 nM·h; solubility thermodynamic [15]: > 1000 µM; K (Cytochrome P450 3A4 [16]): 0.042 min⁻¹; half-life [17]: 19.1 h

**Q.** Which results are given for `COc1cc2c(cc1OC(C)C)[C@H](c1ccc(Cl)cc1)N(c1ccc(N(C)C[C@H]3CC[C@H](N(C)C)CC3)cc1)C(=O)C2`?
**A.** microsomal CLint [18]: 4.6 µL/min/mg; GI50 (SJSA-1): 0.71 µM; IC50 (Cytochrome P450 3A4 [19]): 9.4 µM; logP [20]: > 4.2

**Q.** For `CCC(=O)N[C@H]1CC[C@H](CN(C)c2ccc(N3C(=O)Cc4cc(OC)c(O[C@H](C)CC)cc4[C@@H]3c3ccc(Cl)cc3)cc2)CC1`, which IC50 [7] is on record?
**A.** Its IC50 is over 30 µM.

**Q.** What about the GI50 (SJSA-1) of the same compound?
**A.** Its GI50 is 4.96 µM.

**Q.** And the IC50 [21]?
**A.** The IC50 was 0.02 µM.

**Q.** Which GI50 (SJSA-1) does the source give for `COc1cc2c(cc1OC(C)C)[C@H](c1ccc(Cl)cc1)N(c1ccc(N(C)C[C@H]3CC[C@H](N4CNC(=O)C4)CC3)cc1)C(=O)C2` here?
**A.** Its GI50 is 0.6 µM.

**Q.** What about the IC50 [21] of the same compound?
**A.** Its IC50 is 0.0017 µM.

**Q.** With `COc1cc2c(cc1OC(C)C)[C@H](c1ccc(Cl)cc1)N(c1ccc(N(C)C[C@H]3CC[C@H](N4CCNC(=O)C4)CC3)cc1)C(=O)C2` as the compound, how does the Cmax [1] read?
**A.** Its Cmax is 0.0746 µM.

**Q.** What about the microsomal CLint [18] of the same compound?
**A.** The microsomal CLint was 3.4 µL/min/mg.

**Q.** And the F (Rattus norvegicus [2])?
**A.** Its F is 49%.

**Q.** What about the microsomal CLint [22] of the same compound?
**A.** The microsomal CLint was 79.7 µL/min/mg.

**Q.** And the Vd [6]?
**A.** The Vd was 8 L/kg.

**Q.** And the IC50 [7]?
**A.** Its IC50 is 16 µM.

**Q.** What about the GI50 (SJSA-1) of the same compound?
**A.** Its GI50 is 0.35 µM.

**Q.** What about the IC50 (Cytochrome P450 3A4 [19]) of the same compound?
**A.** Its IC50 is 11.3 µM.

**Q.** What about the fraction unbound [9] of the same compound?
**A.** The fraction unbound was under 0.01.

**Q.** What about the logP [20] of the same compound?
**A.** The logP was 5.3.

**Q.** And the AUC (Rattus norvegicus [13])?
**A.** Its AUC is 2154 nM·h.

**Q.** What about the AUC (Rattus norvegicus [14]) of the same compound?
**A.** Its AUC is 1018 nM·h.

**Q.** And the half-life [17]?
**A.** The half-life was 9.3 h.

**Q.** For `COc1cc2c(cc1OC(C)C)[C@H](c1ccc(Cl)cc1)N(c1ccc(N(C)C[C@H]3CC[C@H](N(C)C)CC3)nc1)C(=O)C2`, which microsomal CLint [18] is on record?
**A.** Its microsomal CLint is 78.3 µL/min/mg.

**Q.** What about the IC50 (Cytochrome P450 3A4 [19]) of the same compound?
**A.** Its IC50 is 5 µM.

**Q.** And the IC50 [21]?
**A.** Its IC50 is 0.0016 µM.

**Q.** And the logP [20]?
**A.** The logP was over 6.3.

**Q.** With `COc1cc2c(cc1OC(C)C)[C@H](c1ccc(Cl)cc1)N(c1ccc(N(C)C[C@H]3CC[C@H](N4CC(=O)N(C)C4)CC3)nc1)C(=O)C2` as the compound, how does the microsomal CLint [18] read?
**A.** Its microsomal CLint is 157 µL/min/mg.

**Q.** And the microsomal CLint [22]?
**A.** The microsomal CLint was 224 µL/min/mg.

**Q.** And the IC50 (Cytochrome P450 3A4 [19])?
**A.** The IC50 was 13.2 µM.

**Q.** And the IC50 [21]?
**A.** The IC50 was 0.0114 µM.

**Q.** What about the logP [20] of the same compound?
**A.** Its logP is 4.4.

**Q.** Which microsomal CLint [18] does the source give for `COc1cc2c(cc1OC(C)C)[C@H](c1ccc(Cl)cc1)N(c1ccc(N(C)C[C@H]3CC[C@H](N4CCN(C)C(=O)C4)CC3)nc1)C(=O)C2` here?
**A.** Its microsomal CLint is 151 µL/min/mg.

**Q.** What about the microsomal CLint [22] of the same compound?
**A.** The microsomal CLint was 279 µL/min/mg.

**Q.** And the IC50 (Cytochrome P450 3A4 [19])?
**A.** The IC50 was over 20 µM.

**Q.** And the logP [20]?
**A.** Its logP is 4.8.

**Q.** With `COc1cc2c(cc1OC(C)C)[C@H](c1ccc(Cl)cc1)N(c1ccc(N(C)C[C@H]3CC[C@H](N4CCN(C)C(=O)C4)CC3)cn1)C(=O)C2` as the compound, how does the microsomal CLint [18] read?
**A.** The microsomal CLint was 156 µL/min/mg.

**Q.** And the microsomal CLint [22]?
**A.** Its microsomal CLint is 355 µL/min/mg.

**Q.** And the IC50 (Cytochrome P450 3A4 [19])?
**A.** The IC50 was over 20 µM.

**Q.** And the logP [20]?
**A.** Its logP is 4.6.

**Q.** Which microsomal CLint [18] does the source give for `COc1cc2c(cc1OC(C)C)[C@H](c1ccc(Cl)cc1)N(c1cnc(N(C)C[C@H]3CC[C@H](N4CCN(C)C(=O)C4)CC3)cn1)C(=O)C2` here?
**A.** Its microsomal CLint is 220 µL/min/mg.

**Q.** And the microsomal CLint [22]?
**A.** The microsomal CLint was 420 µL/min/mg.

**Q.** What about the IC50 (Cytochrome P450 3A4 [19]) of the same compound?
**A.** The IC50 was over 20 µM.

**Q.** What about the logP [20] of the same compound?
**A.** The logP was 4.6.

**Q.** What does the source list for `COc1ccc(C2=N[C@@H](c3ccc(Cl)cc3)[C@@H](c3ccc(Cl)cc3)N2C(=O)N2CCNC(=O)C2)c(OC(C)C)c1` [NUTLIN-3]?
**A.** Ki [23]: 0.0105 µM; Ki [24]: 0.0126 µM; Ki [25]: 0.0199 µM
